Test results from ChEMBL document CHEMBL1154400, “Pharmacokinetics of single- and multiple-dose oral clarithromycin in soft tissues determined by microdialysis” (Antimicrob Agents Chemother, 2007).

Legend:
[1] = Tmax in human interstitial-space fluid of subcutaneous adipose tissue at 500 mg, po, bid for 3 to 5 days; format: ADME, organism-based
In short: (§1)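 Oral clarithromycin 500 mg b.i.d. for 3-5 days, starting 12 h after a single 250 mg dose; last dose given supervised on the morning of day 2 after a baseline blood draw and a 2-h trough dialysate. Sampling as on day 1: microdialysis of muscle and adipose tissue plus venous plasma over 8 h, HPLC. Dialysate concentrations corrected for individual recovery.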

[2] = Tmax in human plasma at 500 mg, po, bid for 3 to 5 days; format: ADME, organism-based; in short: as §1
[3] = Tmax in fasting human interstitial-space fluid of subcutaneous adipose tissue at 250 mg, po; format: ADME, organism-based
In short: (§2)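 Healthy male volunteers aged 25-37 y, fasting; single oral 250 mg tablet after 60-min probe equilibration. Microdialysis probes in skeletal muscle and subcutaneous adipose tissue, perfused with Ringer's at 1.5 µl/min; dialysate and antecubital venous blood sampled every 20 min to 4 h, then every 30 min to 8 h. HPLC assay. Interstitial concentration = 100 x Cdialysate/recovery.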

[4] = Cmax in fasting human interstitial-space fluid of skeletal muscle at 250 mg, po; format: ADME, organism-based, Muscle tissue; set-up: dose 250 mg, route oral; in short: as §2
[5] = Terminal half life in fasting human interstitial-space fluid of skeletal muscle at 250 mg, po; format: ADME, organism-based, Muscle tissue; details: read-out: beta t1/2 (converted); in short: as §2
[6] = AUC (0 to 24 hrs) in fasting human interstitial-space fluid of subcutaneous adipose tissue at 250 mg, po; format: ADME, organism-based; in short: as §2
[7] = Terminal half life in human plasma at 500 mg, po, bid for 3 to 5 days; format: ADME, organism-based; details: read-out: beta t1/2 (converted); in short: as §1
[8] = Total clearance in human plasma at 500 mg, po, bid for 3 to 5 days; format: ADME, organism-based
[9] = Drug uptake in human adipose tissue assessed as in vivo drug recovery by microdialysis; format: ADME, organism-based
In short: (§3)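 Retrodialysis after the 8-h sampling: clarithromycin 5 mg/liter added to the Ringer's perfusate (1.5 µl/min). Recovery (%) = 100 - 100 x Cdialysate/Cperfusate, taken as the mean of two measurements per subject, in muscle and adipose tissue probes.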

[10] = Cmax in human plasma at 500 mg, po, bid for 3 to 5 days; format: ADME, organism-based; set-up: dose 500 mg, route oral; in short: as §1
[11] = Terminal half life in fasting human interstitial-space fluid of subcutaneous adipose tissue at 250 mg, po; format: ADME, organism-based; details: read-out: beta t1/2 (converted); in short: as §2
[12] = Terminal half life in human subcutaneous interstitial-space fluid of adipose tissue at 500 mg, po, bid for 3 to 5 days; format: ADME, organism-based; details: read-out: beta t1/2 (converted); in short: as §1
[13] = Terminal half life in fasting human plasma at 250 mg, po; format: ADME, organism-based; details: read-out: beta t1/2 (converted); in short: as §2
[14] = Cmax in fasting human plasma at 250 mg, po; format: ADME, organism-based; set-up: dose 250 mg, route oral; in short: as §2
[15] = Terminal half life in fasting human plasma unbound fraction at 250 mg, po; format: ADME, organism-based; details: read-out: beta t1/2 (converted)
In short: (§4)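 Free plasma concentrations obtained by applying each volunteer's measured protein binding to total plasma concentrations, measured by HPLC after the 250 mg single dose or the 500 mg b.i.d. steady-state dose, with sampling over 8 h.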

[16] = Cmax in human interstitial-space fluid of skeletal muscle at 500 mg, po, bid for 3 to 5 days; format: ADME, organism-based, Muscle tissue; set-up: dose 500 mg, route oral; in short: as §1
[17] = Total clearance in fasting human plasma at 250 mg, po; format: ADME, organism-based
[18] = Drug uptake in human Skeletal muscles assessed as in vivo drug recovery by microdialysis; format: ADME, organism-based, Muscle tissue; in short: as §3
[19] = AUC (0 to 24 hrs) in human interstitial-space fluid of skeletal muscle at 500 mg, po, bid for 3 to 5 days; format: ADME, organism-based, Muscle tissue; set-up: dose 500 mg, time < 24 hr, route oral; in short: as §1
[20] = AUC (0 to 24 hrs) in fasting human interstitial-space fluid of skeletal muscle at 250 mg, po; format: ADME, organism-based, Muscle tissue; set-up: time < 24 hr, dose 250 mg, route oral; in short: as §2
[21] = AUC (0 to 8 hrs) in fasting human interstitial-space fluid of skeletal muscle at 250 mg, po; format: ADME, organism-based, Muscle tissue; set-up: time < 8 hr, dose 250 mg, route oral; in short: as §2
[22] = Ratio of AUC (0 to 24 hrs) in fasting human interstitial-space fluid of subcutaneous adipose tissue to free AUC (0 to 24 hrs) in fasting human plasma at 250 mg, po; format: ADME, organism-based; details: read-out: Ratio AUC
In short: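 AUC0-8, AUC0-12 and AUC0-24 by the linear trapezoidal rule. Values at 12 h and 24 h extrapolated as C8 x e^(-kel x t) from the 8-h concentration. At steady state, AUC0-24 = AUC0-12 x 2. Tissue-to-free-plasma ratios use free plasma AUC, from each subject's own protein binding.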

[23] = Ratio of AUC (0 to 24 hrs) in human interstitial-space fluid of skeletal muscle to free AUC (0 to 24 hrs) in human plasma at 500 mg, po bid
[24] = Terminal half life in human plasma unbound fraction at 500 mg, po, bid for 3 to 5 days; format: ADME, organism-based; details: read-out: beta t1/2 (converted); in short: as §4
[25] = tested on: Homo sapiens; assay: Free AUC (0 to 8 hrs) in fasting human plasma at 250 mg, po; format: ADME, organism-based; details: in vivo; in short: as §4
[26] = tested on: Homo sapiens; assay: Free AUC (0 to 24 hrs) in fasting human plasma at 250 mg, po; format: ADME, organism-based; details: in vivo

Structure (SMILES): CC[C@H]1OC(=O)[C@H](C)[C@@H](O[C@H]2C[C@@](C)(OC)[C@@H](O)[C@H](C)O2)[C@H](C)[C@@H](O[C@@H]2O[C@H](C)C[C@H](N(C)C)[C@H]2O)[C@](C)(OC)C[C@@H](C)C(=O)[C@H](C)[C@@H](O)[C@]1(C)O [CLARITHROMYCIN]
- Tmax [1]: 4 h
- Tmax [2]: 3.2 h
- Tmax [3]: 3 h
- Cmax [4]: 80 ng/mL
- half-life [5]: 3.1 h
- AUC(0-t) [6]: 350 ng·h/mL
- half-life [7]: 3.7 h
- CL/F [8]: 312 mL/min
- Activity [9]: 57.7%
- Cmax [10]: 2210 ng/mL
- half-life [11]: 2.4 h
- half-life [12]: 3.4 h
- half-life [13]: 1.9 h
- Cmax [14]: 1090 ng/mL
- half-life [15]: 1.9 h
- Cmax [16]: 230 ng/mL
- CL/F [17]: 620 mL/min
- Activity [18]: 54.3%
- AUC at 24 h [19]: 2420 ng·h/mL
- AUC(0-t) at 24 h [20]: 480 ng·h/mL
- AUC(0-t) at 8 h [21]: 290 ng·h/mL
- Kp uu [22]: 0.29
- Kp uu [23]: 0.41
- half-life [24]: 3.7 h
- fAUC [25]: 990 ng·h/mL
- fAUC [26]: 1210 ng·h/mL
